# “Also recorded” adds a separate entry of the source.
# Tests used:
# APN/CD13 = experiment: immunohistochemistry of APN/CD13 expression in HT-1080 transplanted tumors; format: in vivo, human fibrosarcoma in BALB/c nude mice; settings: ubenimex 0.5 mg/kg/day i.p., one week / 7 days
# In short: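 HT-1080 cells, grown in DMEM with 10% FBS at 37 °C and 5% CO2, were inoculated at 5 × 10^6 cells into the right axilla of 8-week BALB/c nude mice. Tumors reached about 1 cm. Test compound was given at 0.5 mg/kg/day i.p. for 7 days. After the day-8 MRI, tumors were harvested, formaldehyde-fixed for 48 h, paraffin-embedded, cut at 5 μm and immunostained for APN/CD13.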
# [1] = test system: HT-1080 transplanted tumors (CD13 positive expression); experiment: T1WI MRI of HT-1080 tumor-bearing mice, T/NT ratio; format: in vivo, human fibrosarcoma in BALB/c nude mice
# [2] = test system: HT-29 transplanted tumors; experiment: tumor size on transverse MRI, HT-29; format: in vivo, human colorectal adenocarcinoma in BALB/c nude mice
# [3] = test system: HT-1080 transplanted tumors; experiment: tumor size on transverse MRI, HT-1080; format: in vivo, human fibrosarcoma in BALB/c nude mice
# In short: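 8-week BALB/c nude mice (~25 g, SPF) bore right-axillary HT-1080 xenografts from 5 × 10^6 cells. At ~1 cm, mice got Gd-labeled probe (200 µg i.p.) and 3.0T T1WI MRI with a small-animal coil (TR 200 ms, TE 2.46 ms, 3 mm slices). Test compound was then given at 0.5 mg/kg/day i.p. for 7 days, with repeat MRI on day 8. Groups were compared by one-way ANOVA.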
# [4] = proton relaxivity measurement; format: physicochemical; settings: 128 MHz, 298 K
# [5] = test system: HT-29 transplanted tumors (CD13 negative expression); experiment: T1WI MRI of HT-29 tumor-bearing mice, T/NT ratio; format: in vivo, human colorectal adenocarcinoma in BALB/c nude mice
# CD13 receptor = CD13 receptor (Homo sapiens, UniProt P15144); experiment: competitive cell binding assay; settings: HT-1080 cells, 0.01 to 60.00 µM
# CD13 receptor, sequence (P15144 whole entry): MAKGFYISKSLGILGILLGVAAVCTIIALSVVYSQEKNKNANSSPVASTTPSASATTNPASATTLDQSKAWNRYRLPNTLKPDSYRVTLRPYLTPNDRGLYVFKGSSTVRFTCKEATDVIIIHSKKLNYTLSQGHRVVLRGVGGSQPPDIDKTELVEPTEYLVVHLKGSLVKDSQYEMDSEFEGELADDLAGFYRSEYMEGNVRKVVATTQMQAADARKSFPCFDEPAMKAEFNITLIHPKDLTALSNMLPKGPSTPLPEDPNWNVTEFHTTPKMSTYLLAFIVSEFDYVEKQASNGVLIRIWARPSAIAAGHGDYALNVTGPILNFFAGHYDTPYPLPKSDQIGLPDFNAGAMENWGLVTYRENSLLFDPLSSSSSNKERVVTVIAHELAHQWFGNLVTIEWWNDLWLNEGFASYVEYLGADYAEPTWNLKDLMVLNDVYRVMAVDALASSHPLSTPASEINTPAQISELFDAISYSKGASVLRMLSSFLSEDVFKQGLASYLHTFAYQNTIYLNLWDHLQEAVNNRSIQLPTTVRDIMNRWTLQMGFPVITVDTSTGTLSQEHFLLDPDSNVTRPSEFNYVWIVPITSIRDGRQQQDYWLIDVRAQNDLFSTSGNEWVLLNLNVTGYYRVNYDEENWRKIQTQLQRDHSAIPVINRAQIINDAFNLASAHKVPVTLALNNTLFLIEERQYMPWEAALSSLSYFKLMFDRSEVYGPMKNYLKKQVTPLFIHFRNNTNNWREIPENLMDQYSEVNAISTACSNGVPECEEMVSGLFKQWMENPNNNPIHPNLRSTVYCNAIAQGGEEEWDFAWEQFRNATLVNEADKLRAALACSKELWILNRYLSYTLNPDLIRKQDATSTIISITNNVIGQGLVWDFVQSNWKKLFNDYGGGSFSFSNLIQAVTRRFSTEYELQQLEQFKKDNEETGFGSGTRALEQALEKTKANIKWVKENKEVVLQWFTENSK
molecule,measurement,setting,value
CC(C)C[C@H](NC(=O)[C@@H](O)[C@H](N)Cc1ccccc1)C(=O)O [ubenimex],expression of APN/CD13 in HT-1080 grafts after treatment,APN/CD13,decreased significantly; also recorded: markedly reduced
same,change in T/NT ratio after treatment,"[1]; ubenimex 0.5 mg/kg/day i.p., 7 days, MRI on the 8th day",decreased significantly
same,"sum of the long and short diameters of the tumor, after one week","[2]; HT-29, after one week, P = 0.001 vs before",3.5 ± 0.2 cm
same,"sum of the long and short diameters of the tumor, before","[2]; HT-29, before, P = 0.001 vs after one week",2.9 ± 0.1 cm
same,change of tumor size (sum of long and short diameters),[3]; 7 days of ubenimex treatment,not changing significantly
same,"sum of the long and short diameters of the tumor, before treatment","[3]; HT-1080, n = 5, before ubenimex, P = 0.39 before vs after",3.1 ± 0.1 cm
O=C([O-])CN1CCN(CC(=O)[O-])CCN(CC(=O)O)CCN(CC(=O)[O-])CC1.[Gd+3] [Gd-DOTA],proton relaxivity R1,[4],4.0 mM^− 1S^− 1
same,T/NT of HT-1080 xenografts (treated or untreated) compared with HT-29 xenografts,"[1]; Gd-DOTA, 1 h post-injection",no significant difference in T/NT values
same,tumor signal intensity on T1WI,"[1]; HT-1080 xenograft, intraperitoneal injection, before treatment",high signal intensity
same,time of peak T/NT value post-injection,"[1]; HT-1080 xenografts, i.p. injection, T/NT value-time curve",1 h
same,tumor signal intensity on T1WI,"[5]; HT-29 xenograft, intraperitoneal injection, before treatment",high signal intensity
same,time of peak T/NT value post-injection,"[5]; HT-29 xenografts, i.p. injection, T/NT value-time curve",1 h
DOTA-G3CNGRC,inhibition of 99mTc-DOTA-G3CNGRC binding to the CD13 receptor,CD13 receptor,inhibited by DOTA-G3CNGRC in a dose-dependent manner

# Source: PMC12215967 (Scientific Reports, 2025)
